One data set concerns CXCR2. The note with it: read-out: IC50 for CXCL8 binding; ref GSK, data on file; cited from earlier work.
Data set [1] is classed as in vivo. The note with it: human, whole blood, po, 50 mg.
Another data set concerns healthy elderly subjects. As to the kind of experiment: Safety and tolerability. The note with it: whole study. The data set is classed as in vivo, human. Put shortly: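 Healthy elderly (65–80 y) male or non-childbearing female volunteers in a single-centre randomised crossover study; 20 subjects through 4 treatment periods. Each period had omeprazole 20 mg QD for 5 days and a single oral 50 mg test compound dose (fed or fasted), with washout ≥3 days. AEs, vital signs, ECGs, clinical chemistry, haematology, urinalysis and physical examination were summarised by treatment.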

A short description of data set [2]: In vitro pH solubility profile in Britton–Robinson buffer. The data set is classed as physicochemical. The note with it: pH 6, aqueous buffer, thermodynamic from solid. Put shortly:
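Excess solid added to Britton–Robinson buffer at the set pH in a vial, rolled 4 h at ambient temperature. A sample was filtered by centrifugation through a 0.45 μm PVDF membrane. The clear filtrate was assayed by gradient reversed-phase HPLC on C18 (water/acetonitrile, 0.05 % TFA) with UV detection at 220 nm.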

[3] abbreviates: all treatment periods, 20 subjects.

The IC50 is the concentration that inhibits the measured activity by half. What is called half-life is the time in which the quantity being followed falls by half. A low value points to rapid decline. What is called solubility is how much of the substance goes into solution per volume. Higher therefore signals much dissolved substance.

SMILES strings stand for the structures. In brackets after ≈: the same amount, converted by molar mass.

In the case of `Cc1c(F)cccc1NC(=O)Nc1ccc(Cl)c(S(=O)(=O)[C@H]2CCCNC2)c1O` [danirixin, Danirixin], in the data set with CXCR2, the IC50 was […]. Further, the half-life in data set [1] fell in the range of 7 to 9 h. Besides, the “serious AEs” value in the data set with healthy elderly subjects is given as “no serious AEs”. Also, in the data set with healthy elderly subjects (setting [3]), the “subjects reporting AEs during the study” value is listed as 45% and the “subjects reporting headaches during the study” value is listed as 20%. In addition, the concentration in solution in data set [2] (solubility at 4 h) came to 3 µg/mL (≈ 6.79 µM).

(Values after paper PMC4142138 (European Journal of Drug Metabolism and Pharmacokinetics, 2014).)
